Source: ChEMBL document CHEMBL1151164, “New prostanoids with cytotoxic activity from Taiwanese octocoral Clavularia viridis” (J Nat Prod, 2004)
pIC50: −log10 of the molar value.

Key:
HT-29 = assay: Cytotoxicity against human HT-29 cells after 72 hrs by SRB assay; type: functional, cell-based; details: HT-29, 48 h, in the assay text read “48 hrs” for “72 hrs”
Outline: (§1)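 Cells seeded in RPMI 1640 with 5% FBS at 37 °C, 5% CO2; after 24 h, two plates per line fixed in situ with TCA as time-zero. Drug added, then 48 h further incubation at 37 °C. Fixed with cold TCA, stained with 0.4% w/v SRB in 1% acetic acid, bound dye solubilized in 10 mM trizma base, absorbance 515 nm. IC50 = concentration halving absorbance versus untreated cells.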

PC-3 = assay: Cytotoxicity against human PC3 cells after 72 hrs by SRB assay; type: functional, cell-based; details: PC-3, 48 h, in the assay text read “48 hrs” for “72 hrs”; outline: as §1

Row | SMILES | pIC50 (HT-29) | pIC50 (PC-3)
1 | CCCCC/C=C\C[C@]1(O)C=CC(=O)/C1=C/C=C\CCCC(=O)OC | 5.22 | 5.14
2 | CCCCC/C=C\C[C@]1(O)C=CC(=O)/C1=C/C=C/CCCC(=O)OC | 5.39 | 5.27
3 | CCCCC/C=C\C[C@]1(O)C=CC(=O)/C1=C\C=C\CCCC(=O)OC | 5.10 | 5.41
4 | CCCCC/C=C\C[C@@]1(O)C=C(Br)C(=O)/C1=C\C=C\CCCC(=O)OC [BROMOCLAVULONE III] | 6.30 | 6.30
5 | CCCCC/C=C\C[C@@]1(O)C=C(Br)C(=O)/C1=C/C=C/CCCC(=O)OC [BROMOVULONE II] | 5.27 | 5.25
6 | CCCCC/C=C\C[C@@]1(O)C=C(Cl)C(=O)/C1=C/C=C/CCCC(=O)OC [CHLOROVULONE III] | 5.57 | 5.72
7 | CCCCC/C=C\C[C@@]1(O)C=C(Cl)C(=O)/C1=C\C=C\CCCC(=O)OC [CHLOROVULONE II] |  | 6.10
8 | CCCCC/C=C\C[C@]1(OC(C)=O)C=CC(=O)/C1=C/C=C/CCCC(=O)OC [CLAVIRIDENONE E] | < 5.00 | 5.46
9 | CCCCC/C=C\C[C@@]1(O)C=C(I)C(=O)/C1=C\C=C\CCCC(=O)OC [IODOVULONE III] | < 5.00 | 5.17
10 | CCCCC/C=C\C[C@@]1(O)C=C(I)C(=O)/C1=C/C=C/CCCC(=O)OC [IODOVULONE II] | 5.19 | 5.41
